In ChEMBL document CHEMBL1149868, “Synthesis and in vitro anti-leishmanial activity of 1-[5-(5-nitrofuran-2-yl)-1,3,4-thiadiazol-2-yl]- and 1-[5-(5-nitrothiophen-2-yl)-1,3,4-thiadiazol-2-yl]-4-aroylpiperazines” (Bioorg Med Chem, 2008):
Active and inactive are the calls of the source. No cut-off for these calls is given here.

Legend:
Leishmania major [1] = experiment: Antileishmanial activity against Leishmania major amastigotes assessed as decrease in infectivity in mouse macrophages after 24 hrs; format: functional, organism-based
[2] = Cytotoxicity against mouse macrophages assessed as cell death at 11.75 uM after 24 hrs by MTT colorimetric assay; format: cell-based; settings: macrophage
Leishmania major [3] = experiment: Antileishmanial activity against Leishmania major MRHO/IR/75/ER amastigotes by Giemsa staining
Leishmania major [4] = experiment: Antileishmanial activity against Leishmania major amastigotes in mouse macrophages assessed as decrease in infectivity index after 24 hrs; format: functional, organism-based
[5] = Partition coefficient, log p of the compound; format: physicochemical; settings: octanol/water
Leishmania major [6] = experiment: Antileishmanial activity against Leishmania major MRHO/IR/75/ER promastigotes by MTT assay; format: functional, organism-based
Procedure, shortened: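 L. major MRHO/IR/75/ER promastigotes from early log phase, 2×10^6/mL, in phenol red free RPMI 1640 with 10% FBS, 2 mM glutamine, pH ~7.2 and antibiotics. Exposed to serial drug dilutions for 24 h at 25 °C. MTT (0.5 mg/mL) added for 4 h at 37 °C, pellet dissolved in DMSO, A492 read. Two or more independent experiments in triplicate; IC50 by linear regression, means ± SD.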

[7] = Cytotoxicity against mouse macrophages assessed as cell death at 30 uM after 24 hrs by MTT colorimetric assay; format: cell-based; settings: macrophage
Procedure, shortened: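 Mouse peritoneal macrophages were seeded at 2×10^5 cells/well and allowed to adhere. Medium was then replaced with compound-containing medium and cells were incubated 24 h at 37 °C in humidified 5% CO2. Controls received medium plus DMSO. Viability was read by MTT. % cell death = (control viability − treated viability)/control viability. Values are means ± SD.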

[8] = Cytotoxicity against mouse macrophages assessed as cell death at 19.18 uM after 24 hrs by MTT colorimetric assay; format: cell-based; settings: macrophage
[9] = Cytotoxicity against mouse macrophages assessed as cell death at 28.26 uM after 24 hrs by MTT colorimetric assay; format: cell-based; settings: macrophage
[10] = Cytotoxicity against mouse macrophages assessed as cell death at 26.22 uM after 24 hrs by MTT colorimetric assay; format: cell-based; settings: macrophage
[11] = Cytotoxicity against mouse macrophages assessed as cell death at 25 uM after 24 hrs by MTT colorimetric assay; format: cell-based; settings: macrophage
[12] = Cytotoxicity against mouse macrophages assessed as cell death at 24.69 uM after 24 hrs by MTT colorimetric assay; format: cell-based; settings: macrophage
[13] = Cytotoxicity against mouse macrophages assessed as cell death at 11.69 uM after 24 hrs by MTT colorimetric assay; format: cell-based; settings: macrophage
[14] = Cytotoxicity against mouse macrophages assessed as cell death at 13.19 uM after 24 hrs by MTT colorimetric assay; format: cell-based; settings: macrophage
[15] = Cytotoxicity against mouse macrophages assessed as cell death at 34.44 uM after 24 hrs by MTT colorimetric assay; format: cell-based; settings: macrophage
[16] = Cytotoxicity against mouse macrophages assessed as cell death at >50 uM after 24 hrs by MTT colorimetric assay; format: cell-based; settings: macrophage
[17] = Cytotoxicity against mouse macrophages assessed as cell death at 23.78 uM after 24 hrs by MTT colorimetric assay; format: cell-based; settings: macrophage
[18] = Cytotoxicity against mouse macrophages assessed as cell death at 24.11 uM after 24 hrs by MTT colorimetric assay; format: cell-based; settings: macrophage
[19] = Cytotoxicity against mouse macrophages assessed as cell death at 13.11 uM after 24 hrs by MTT colorimetric assay; format: cell-based; settings: macrophage
[20] = Cytotoxicity against mouse macrophages assessed as cell death at 10.73 uM after 24 hrs by MTT colorimetric assay; format: cell-based; settings: macrophage

Row | Compound | logP [5] | Activity (Leishmania major [1]) | Activity (Leishmania major [3]) | Activity (Leishmania major [4]) | IC50 (Leishmania major [6]) | further results
1 | MEGLUMINE ANTIMONATE |  |  |  |  |  | Activity [7]: 40.4%
2 | O=C(c1cccs1)N1CCN(c2nnc(-c3ccc([N+](=O)[O-])s3)s2)CC1 | 1.13 |  |  |  | 28.3 µM | Activity [9]: 8.7%
3 | O=C(c1ccccc1)N1CCN(c2nnc(-c3ccc([N+](=O)[O-])s3)s2)CC1 | 2.52 |  |  |  | 25 µM | Activity [11]: 8.9%
4 | O=C(c1ccccc1Cl)N1CCN(c2nnc(-c3ccc([N+](=O)[O-])s3)s2)CC1 | 2.29 |  |  |  | 34.4 µM | Activity [15]: 6.1%
5 | O=C(c1cccc(Cl)c1)N1CCN(c2nnc(-c3ccc([N+](=O)[O-])s3)s2)CC1 | 2.29 |  |  |  | > 50 µM | Activity [16]: 5.5%
6 | O=C(c1ccc(Cl)s1)N1CCN(c2nnc(-c3ccc([N+](=O)[O-])s3)s2)CC1 | 2.27 |  |  |  | 23.8 µM | Activity [17]: 9.8%
7 | O=C(c1ccc(Cl)cc1)N1CCN(c2nnc(-c3ccc([N+](=O)[O-])s3)s2)CC1 | 2.29 |  |  |  | 24.1 µM | Activity [18]: 7.2%

Further lines, with some results ahead:

Row | logP [5] | Compound | Activity (Leishmania major [1]) | Activity (Leishmania major [3]) | Activity (Leishmania major [4]) | IC50 (Leishmania major [6]) | further results
8 | 1.92 | O=C(c1ccc(Cl)s1)N1CCN(c2nnc(-c3ccc([N+](=O)[O-])o3)s2)CC1 | Active | Active | Active | 11.8 µM | Activity [2]: 7.6%
9 | 0.78 | O=C(c1cccs1)N1CCN(c2nnc(-c3ccc([N+](=O)[O-])o3)s2)CC1 |  |  |  | 19.2 µM | Activity [8]: 2.4%
10 | 1.95 | O=C(c1ccc(Cl)cc1)N1CCN(c2nnc(-c3ccc([N+](=O)[O-])o3)s2)CC1 |  |  |  | 26.2 µM | Activity [10]: 9.7%
11 | 2.57 | O=C(c1ccc(Br)s1)N1CCN(c2nnc(-c3ccc([N+](=O)[O-])s3)s2)CC1 |  |  |  | 24.7 µM | Activity [12]: 9.2%
12 | 2.17 | O=C(c1ccccc1)N1CCN(c2nnc(-c3ccc([N+](=O)[O-])o3)s2)CC1 | Active | Active | Active | 11.7 µM | Activity [13]: 7.1%
13 | 1.95 | O=C(c1cccc(Cl)c1)N1CCN(c2nnc(-c3ccc([N+](=O)[O-])o3)s2)CC1 | Active | Active | Active | 13.2 µM | Activity [14]: 9.7%
14 | 2.22 | O=C(c1ccc(Br)s1)N1CCN(c2nnc(-c3ccc([N+](=O)[O-])o3)s2)CC1 | Active | Active | Active | 13.1 µM | Activity [19]: 7.7%
15 | 1.95 | O=C(c1ccccc1Cl)N1CCN(c2nnc(-c3ccc([N+](=O)[O-])o3)s2)CC1 | Active | Active | Active | 10.7 µM | Activity [20]: 8.7%
